From ChEMBL document CHEMBL1138866, “Antitubercular nucleosides that inhibit siderophore biosynthesis: SAR of the glycosyl domain” (J Med Chem, 2006)
In brackets after ≈: the same amount, converted by molar mass.

Key:
[1] = test system: Mycobacterium tuberculosis; assay: Antitubercular activity against Mycobacterium tuberculosis H37Rv; assay type: functional
Outline: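 Broth microdilution in iron-deficient GAST, in quadruplicate, with drugs from DMSO stocks and DMSO-treated control wells. Initial density 10^4–10^5 cells/assay, 37 °C, OD620 read at 10 and 14 days. MIC99 is the concentration giving complete growth inhibition.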

[2] = test system: Yersinia pseudotuberculosis; assay: Inhibitory activity against Yersinia pseudotuberculosis ATCC 6902; assay type: functional
Outline: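 Broth microdilution in triplicate in desferrated BHI (Chelex-treated plus 200 μM 2,2′-dipyridyl), with or without 150 μM FeCl3 for iron-rich conditions. Initial density 10^3–10^4 cells/well, compounds up to 100 μM, 1% DMSO control. Grown 24 h at 37 °C with shaking; OD600 read; MIC99.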

[3] = biological target: T1, Salicyl-AMP ligase / salicyl-S-ArCP synthetase (Mycobacterium tuberculosis, UniProt P71716); assay: Inhibition of Mycobacterium tuberculosis MbtA by [32P]PPi-ATP exchange assay; conditions: read-out: Ki app
T1 sequence (P71716 whole entry): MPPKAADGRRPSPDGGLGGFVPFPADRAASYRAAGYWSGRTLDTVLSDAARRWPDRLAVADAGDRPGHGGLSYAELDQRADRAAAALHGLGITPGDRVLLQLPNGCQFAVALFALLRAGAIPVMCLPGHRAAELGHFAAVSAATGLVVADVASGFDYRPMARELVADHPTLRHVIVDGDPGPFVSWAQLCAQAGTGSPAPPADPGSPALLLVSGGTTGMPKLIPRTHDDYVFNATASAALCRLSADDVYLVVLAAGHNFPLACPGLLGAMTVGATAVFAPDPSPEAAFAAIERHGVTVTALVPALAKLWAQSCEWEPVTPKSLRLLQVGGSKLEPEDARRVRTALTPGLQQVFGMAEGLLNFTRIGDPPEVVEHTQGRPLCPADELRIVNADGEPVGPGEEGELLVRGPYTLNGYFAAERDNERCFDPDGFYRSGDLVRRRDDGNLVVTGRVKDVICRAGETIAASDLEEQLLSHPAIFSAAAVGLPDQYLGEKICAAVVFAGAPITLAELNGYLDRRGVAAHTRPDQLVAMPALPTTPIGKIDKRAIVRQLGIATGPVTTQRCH
Outline: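 Native MbtA (His6-SUMO tag removed), 7 nM, with 250 μM salicylic acid, 10 mM ATP and 1 mM PPi in 75 mM Tris-HCl pH 7.5, 10 mM MgCl2, 2 mM DTT. Inhibitor in DMSO preincubated 10 min at 23 °C, then [32P]PPi added and run 20 min at 37 °C. Charcoal-bound γ-[32P]ATP counted; duplicate data fit to Morrison equation ([E] 7.0 nM) for KIapp.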

Structure (SMILES)	MIC99 [1] [µM]	MIC99 [2] [µM]	Ki [3] [nM]
Nc1ncnc2ncn([C@@H]3O[C@H](COS(=O)(=O)NC(=O)c4ccccc4O)[C@@H](O)[C@H]3O)c12	0.29 (≈ 0.135 µg/mL)	20 (≈ 9.33 µg/mL)	
Nc1ncnc2ncn([C@H]3C[C@H](O)[C@@H](COS(=O)(=O)NC(=O)c4ccccc4O)O3)c12			3.5
Nc1ncnc2ncn([C@H]3C=C[C@@H](COS(=O)(=O)NC(=O)c4ccccc4O)C3)c12	> 200	> 100	830
Nc1ncnc2ncn([C@H]3CC[C@@H](COS(=O)(=O)NC(=O)c4ccccc4O)C3)c12	> 200		61
Nc1ncnc2ncn(COCCOS(=O)(=O)NC(=O)c3ccccc3O)c12	> 200	> 100	16700
NNC(=O)c1ccncc1 [ISONIAZID]	0.18 (≈ 0.0247 µg/mL)		
Nc1ncnc2ncn([C@@H]3O[C@H](CNS(=O)(=O)NC(=O)c4ccccc4O)[C@@H](O)[C@H]3O)c12	0.19 (≈ 0.0884 µg/mL)		3.7
Nc1ncnc2ncn([C@@H]3O[C@H](COS(=O)(=O)NC(=O)c4ccccc4O)C[C@H]3O)c12	1.56 (≈ 0.703 µg/mL)	80 (≈ 36 µg/mL)	3.2
Nc1ncnc2ncn([C@@H]3C[C@H](COS(=O)(=O)NC(=O)c4ccccc4O)[C@@H](O)[C@H]3O)c12	1.56 (≈ 0.725 µg/mL)	> 100	2.3
